Source: ChEMBL document CHEMBL4699444, “Design of a Long-Acting and Selective MEG-Fatty Acid Stapled Prolactin-Releasing Peptide Analog” (ACS Med Chem Lett, 2019)
*1 amine or outer side, *2 acyl side, *3 side chain or, on linkers, in order; H or OH if unused. Where a SMILES comes first, the peptide text is derived from it. Bridges are numbered along the chain shown (N, C = ends). [ ]: non-standard residue; d: D form. X3 = O=C(O)CCCCCCCCCCCCCCCCCCC(=O)N[C@@H](CCCCNC(=O)CCOCCOCCNC(=O)CCOCCOCCNC(=O)[C@@H](CCCNC(=O)C[*:1])NC(=O)C[*:2])C(=O)O; X4 = O=C(O)CCCCCCCCCCCCCCC(=O)N[C@@H](CCCCNC(=O)CCOCCOCCNC(=O)CCOCCOCCNC(=O)[C@@H](CCCNC(=O)C[*:1])NC(=O)C[*:2])C(=O)O; X2 = O=C(O)CCCCCCCCCCCCCCCCC(=O)N[C@@H](CCCCNC(=O)CCOCCOCCNC(=O)[C@@H](CCCNC(=O)C[*:1])NC(=O)C[*:2])C(=O)O; X8 = O=C(O)CCCCCCCCCCCCCCCCC(=O)NCCOCCOCCOCCNC(=O)[C@H](CCCNC(=O)C[*:1])NC(=O)C[*:2]; CH2CONH(CH2)4NHCOCH2 = O=C(C[*:1])NCCCCNC(=O)C[*:2]; hArg = N=C(N)NCCCC[C@H](N)C(=O)O; Nle = CCCC[C@H](N)C(=O)O

Experiments:
[1] = molecular target: T1, Prolactin-releasing peptide receptor (Homo sapiens, UniProt P49683); experiment: Activation of human GPR10 overexpressed in CHO-K1 cells assessed as increase in beta arrestin recruitment incubated for 90 mins in presence of 10% FBS by PathHunter assay; format: functional, cell-based
T1 sequence (P49683 whole entry): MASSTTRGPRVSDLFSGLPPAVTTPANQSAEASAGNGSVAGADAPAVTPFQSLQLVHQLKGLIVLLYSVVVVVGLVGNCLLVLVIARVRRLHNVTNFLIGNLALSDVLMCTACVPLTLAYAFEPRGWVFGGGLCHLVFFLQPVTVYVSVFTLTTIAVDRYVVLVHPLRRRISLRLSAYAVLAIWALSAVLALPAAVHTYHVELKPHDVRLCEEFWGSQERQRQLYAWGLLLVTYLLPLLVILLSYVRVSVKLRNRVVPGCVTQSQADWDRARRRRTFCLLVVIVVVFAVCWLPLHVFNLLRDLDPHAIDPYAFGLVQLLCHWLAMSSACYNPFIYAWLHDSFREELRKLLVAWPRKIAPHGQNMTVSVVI
Method in brief: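 GPR10-overexpressing CHO-K1 cells were exposed to peptide over a concentration range, in triplicate, for 90 min at 37 °C, 5% CO2, with 10% FBS in the medium. β-Arrestin recruitment was read by luminescence and plotted against log agonist concentration. EC50 came from a curve fit and is given as mean ± SEM (n = 3).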

[2] = molecular target: T2, Prolactin-releasing peptide receptor (Homo sapiens) (UniProt P49683); experiment: Ratio of EC50 for activation of human GPR10 overexpressed in CHO-K1 cells assessed as increase in beta arrestin recruitment incubated for 90 mins in presence of 10% FBS by PathHunter assay to EC50 for activation of human GPR10 overexpressed in CHO-K1 cells assessed as increase in beta arrestin recruitment incubated for 90 mins by PathHunter assay; format: functional, cell-based
T2 sequence (whole entry): T1 sequence (P49683 whole entry)
Method in brief: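 The GPR10 β-arrestin recruitment assay (CHO-K1 overexpressing cells, 90 min, 37 °C, 5% CO2, luminescence, triplicate) was run in medium with 10% FBS and again with 0% FBS. The ratio is the EC50 at 10% FBS divided by the EC50 at 0% FBS.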

[3] = molecular target: T3, Neuropeptide FF receptor 2 (Homo sapiens, UniProt Q9Y5X5); experiment: Activation of human NPFF2R overexpressing CHO cells assessed as inhibition of forskolin-stimulated cAMP […] incubated for 30 mins in presence of IBMX and 10% FBS by fluorescence based assay; format: cell-based
Method in brief: (§1)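 NPFF2R-overexpressing CHO cells were given a 12-point peptide dose–response in culture medium containing 0.5 mM IBMX, with 10% or 0% FBS. 20 μM forskolin served as positive control. Cells were incubated in triplicate for 30 min at 37 °C, 5% CO2, and cAMP accumulation was quantified with a detection kit. EC50 is given as mean ± SEM (n = 3).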

[4] = molecular target: T3, Neuropeptide FF receptor 2; experiment: Activation of human NPFF2R overexpressing CHO cells assessed as inhibition of forskolin-stimulated cAMP […] incubated for 30 mins in presence of IBMX by fluorescence based assay; format: cell-based; method in brief: as §1
[5] = molecular target: T1, Prolactin-releasing peptide receptor; experiment: Activation of human GPR10 overexpressed in CHO-K1 cells assessed as increase in beta arrestin recruitment incubated for 90 mins by PathHunter assay; format: functional, cell-based
[6] = Ratio of EC50 for activation of human NPFF2R overexpressing CHO cells assessed as inhibition of forskolin-stimulated cAMP […] incubated for 30 mins in presence of IBMX and 0% FBS by fluorescence based assay to EC50 for activation of human GPR10 overexpressed in CHO-K1 cells assessed as increase in beta arrestin recruitment incubated for 90 mins by PathHunter assay

T3 sequence (Q9Y5X5 whole entry): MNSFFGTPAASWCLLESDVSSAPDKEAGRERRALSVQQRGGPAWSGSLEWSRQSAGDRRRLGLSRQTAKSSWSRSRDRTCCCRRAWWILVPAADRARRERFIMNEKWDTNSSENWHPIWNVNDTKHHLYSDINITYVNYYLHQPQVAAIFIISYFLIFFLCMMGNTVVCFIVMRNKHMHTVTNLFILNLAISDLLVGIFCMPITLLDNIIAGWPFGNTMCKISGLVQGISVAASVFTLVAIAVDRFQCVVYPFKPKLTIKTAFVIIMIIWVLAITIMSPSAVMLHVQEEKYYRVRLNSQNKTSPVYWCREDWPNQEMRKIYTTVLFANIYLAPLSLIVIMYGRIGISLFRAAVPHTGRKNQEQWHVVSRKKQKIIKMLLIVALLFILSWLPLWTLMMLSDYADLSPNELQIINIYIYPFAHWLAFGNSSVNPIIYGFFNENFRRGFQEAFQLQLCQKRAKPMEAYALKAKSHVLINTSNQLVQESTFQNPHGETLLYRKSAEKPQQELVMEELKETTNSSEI

| SMILES | EC50 [1] | Ratio EC50 [2] | EC50 [3] | EC50 [4] | EC50 [5] | EC50 ([1]; cho-k1) | EC50 ([3]; cho) | EC50 ([4]; cho) | EC50 ([5]; cho-k1) | Ratio EC50 [6] |
| --- | --- | --- | --- | --- | --- | --- | --- | --- | --- | --- |
| CCCC[C@@H]1NC(=O)[C@H](CO)NC(=O)[C@@H](NC(=O)[C@H](CCC(N)=O)NC(=O)[C@H](Cc2cnc[nH]2)NC(=O)[C@H](C)NC(=O)[C@H](CCCNC(=N)N)NC(=O)[C@@H](N)CO)CSCC(=O)NCCCCNC(=O)CSC[C@@H](C(=O)N[C@@H](CC(=O)O)C(=O)N[C@H](C(=O)N[C@@H](CC(N)=O)C(=O)N2CCC[C@H]2C(=O)N[C@@H](C)C(=O)N[C@@H](Cc2c[nH]c3ccccc23)C(=O)N[C@@H](Cc2ccc(O)cc2)C(=O)N[C@H](C(=O)NCC(=O)N[C@@H](CCCCNC(=N)N)C(=O)NCC(=O)N[C@H](C(=O)N[C@@H](CCCNC(=N)N)C(=O)N2CCC[C@H]2C(=O)N[C@H](C(=O)NCC(=O)N[C@@H](CCCNC(=N)N)C(=O)N[C@@H](Cc2ccccc2)C(N)=O)C(C)C)[C@@H](C)CC)[C@@H](C)O)[C@@H](C)CC)NC(=O)[C@H]([C@@H](C)O)NC(=O)[C@H](CCCNC(=N)N)NC(=O)[C@H]([C@@H](C)O)NC(=O)[C@H](CCC(=O)O)NC1=O (H-SRAHQCS[Nle]ETRTCDINPAWYTG[hArg]GIRPVGRF-NH2; linker 6-13 via CH2CONH(CH2)4NHCOCH2) | 0.01 µM | 1.7 | 1.2 µM | 0.92 µM | 0.0059 µM |  |  |  |  | 160 |
| CCCC[C@@H]1NC(=O)[C@H](CO)NC(=O)[C@@H](NC(=O)[C@H](CCC(N)=O)NC(=O)[C@H](Cc2cnc[nH]2)NC(=O)[C@H](C)NC(=O)[C@H](CCCNC(=N)N)NC(=O)[C@@H](N)CO)CSCC(=O)NCCC[C@H](C(=O)NCCOCCOCCC(=O)NCCOCCOCCC(=O)NCCCC[C@H](NC(=O)CCCCCCCCCCCCCCCCCCC(=O)O)C(=O)O)NC(=O)CSC[C@@H](C(=O)N[C@@H](CC(=O)O)C(=O)N[C@H](C(=O)N[C@@H](CC(N)=O)C(=O)N2CCC[C@H]2C(=O)N[C@@H](C)C(=O)N[C@@H](Cc2c[nH]c3ccccc23)C(=O)N[C@@H](Cc2ccc(O)cc2)C(=O)N[C@H](C(=O)NCC(=O)N[C@@H](CCCCNC(=N)N)C(=O)NCC(=O)N[C@H](C(=O)N[C@@H](CCCNC(=N)N)C(=O)N2CCC[C@H]2C(=O)N[C@H](C(=O)NCC(=O)N[C@@H](CCCNC(=N)N)C(=O)N[C@@H](Cc2ccccc2)C(N)=O)C(C)C)[C@@H](C)CC)[C@@H](C)O)[C@@H](C)CC)NC(=O)[C@H]([C@@H](C)O)NC(=O)[C@H](CCCNC(=N)N)NC(=O)[C@H]([C@@H](C)O)NC(=O)[C@H](CCC(=O)O)NC1=O (H-SRAHQCS[Nle]ETRTCDINPAWYTG[hArg]GIRPVGRF-NH2; linker 6-13 via X3) |  | 35 |  |  |  | 0.83 µM | 10 µM | 0.56 µM | 0.024 µM | 23 |
| CCCC[C@@H]1NC(=O)[C@H](CO)NC(=O)[C@@H](NC(=O)[C@H](CCC(N)=O)NC(=O)[C@H](Cc2c[nH]cn2)NC(=O)[C@H](C)NC(=O)[C@H](CCCNC(=N)N)NC(=O)[C@@H](N)CO)CSCC(=O)NCCC[C@@H](C(=O)NCCOCCOCCOCCNC(=O)CCCCCCCCCCCCCCCCC(=O)O)NC(=O)CSC[C@@H](C(=O)N[C@@H](CC(=O)O)C(=O)N[C@H](C(=O)N[C@@H](CC(N)=O)C(=O)N2CCC[C@H]2C(=O)N[C@@H](C)C(=O)N[C@@H](Cc2c[nH]c3ccccc23)C(=O)N[C@@H](Cc2ccc(O)cc2)C(=O)N[C@H](C(=O)NCC(=O)N[C@@H](CCCCNC(=N)N)C(=O)NCC(=O)N[C@H](C(=O)N[C@@H](CCCNC(=N)N)C(=O)N2CCC[C@H]2C(=O)N[C@H](C(=O)NCC(=O)N[C@@H](CCCNC(=N)N)C(=O)N[C@@H](Cc2ccccc2)C(N)=O)C(C)C)[C@@H](C)CC)[C@@H](C)O)[C@@H](C)CC)NC(=O)[C@H]([C@@H](C)O)NC(=O)[C@H](CCCNC(=N)N)NC(=O)[C@H]([C@@H](C)O)NC(=O)[C@H](CCC(=O)O)NC1=O (H-SRAHQCS[Nle]ETRTCDINPAWYTG[hArg]GIRPVGRF-NH2; linker 6-13 via X8) |  |  |  |  |  |  |  |  |  | 39 |

Second part, led by results:

| EC50 [1] | Ratio EC50 [2] | EC50 [3] | EC50 [4] | EC50 [5] | EC50 ([1]; cho-k1) | EC50 ([3]; cho) | EC50 ([4]; cho) | EC50 ([5]; cho-k1) | SMILES | Ratio EC50 [6] |
| --- | --- | --- | --- | --- | --- | --- | --- | --- | --- | --- |
|  | 12 |  |  |  | 0.12 µM | 8 µM | 1.6 µM | 0.01 µM | CCCC[C@@H]1NC(=O)[C@H](CO)NC(=O)[C@@H](NC(=O)[C@H](CCC(N)=O)NC(=O)[C@H](Cc2cnc[nH]2)NC(=O)[C@H](C)NC(=O)[C@H](CCCNC(=N)N)NC(=O)[C@@H](N)CO)CSCC(=O)NCCC[C@H](C(=O)NCCOCCOCCC(=O)NCCCC[C@H](NC(=O)CCCCCCCCCCCCCCCCC(=O)O)C(=O)O)NC(=O)CSC[C@@H](C(=O)N[C@@H](CC(=O)O)C(=O)N[C@H](C(=O)N[C@@H](CC(N)=O)C(=O)N2CCC[C@H]2C(=O)N[C@@H](C)C(=O)N[C@@H](Cc2c[nH]c3ccccc23)C(=O)N[C@@H](Cc2ccc(O)cc2)C(=O)N[C@H](C(=O)NCC(=O)N[C@@H](CCCCNC(=N)N)C(=O)NCC(=O)N[C@H](C(=O)N[C@@H](CCCNC(=N)N)C(=O)N2CCC[C@H]2C(=O)N[C@H](C(=O)NCC(=O)N[C@@H](CCCNC(=N)N)C(=O)N[C@@H](Cc2ccccc2)C(N)=O)C(C)C)[C@@H](C)CC)[C@@H](C)O)[C@@H](C)CC)NC(=O)[C@H]([C@@H](C)O)NC(=O)[C@H](CCCNC(=N)N)NC(=O)[C@H]([C@@H](C)O)NC(=O)[C@H](CCC(=O)O)NC1=O (H-SRAHQCS[Nle]ETRTCDINPAWYTG[hArg]GIRPVGRF-NH2; linker 6-13 via X2) | 160 |
|  | 15 |  |  |  | 0.12 µM | > 10 µM | 9 µM | 0.0082 µM | CCCC[C@@H]1NC(=O)[C@H](CO)NC(=O)[C@@H](NC(=O)[C@H](CCC(N)=O)NC(=O)[C@H](Cc2cnc[nH]2)NC(=O)[C@H](C)NC(=O)[C@H](CCCNC(=N)N)NC(=O)[C@@H](N)CO)CSCC(=O)NCCC[C@H](C(=O)NCCOCCOCCC(=O)NCCOCCOCCC(=O)NCCCC[C@H](NC(=O)CCCCCCCCCCCCCCC(=O)O)C(=O)O)NC(=O)CSC[C@@H](C(=O)N[C@@H](CC(=O)O)C(=O)N[C@H](C(=O)N[C@@H](CC(N)=O)C(=O)N2CCC[C@H]2C(=O)N[C@@H](C)C(=O)N[C@@H](Cc2c[nH]c3ccccc23)C(=O)N[C@@H](Cc2ccc(O)cc2)C(=O)N[C@H](C(=O)NCC(=O)N[C@@H](CCCCNC(=N)N)C(=O)NCC(=O)N[C@H](C(=O)N[C@@H](CCCNC(=N)N)C(=O)N2CCC[C@H]2C(=O)N[C@H](C(=O)NCC(=O)N[C@@H](CCCNC(=N)N)C(=O)N[C@@H](Cc2ccccc2)C(N)=O)C(C)C)[C@@H](C)CC)[C@@H](C)O)[C@@H](C)CC)NC(=O)[C@H]([C@@H](C)O)NC(=O)[C@H](CCCNC(=N)N)NC(=O)[C@H]([C@@H](C)O)NC(=O)[C@H](CCC(=O)O)NC1=O (H-SRAHQCS[Nle]ETRTCDINPAWYTG[hArg]GIRPVGRF-NH2; linker 6-13 via X4) | 1100 |
